Results from ChEMBL document CHEMBL1123514 (J Med Chem, 1986).

Experiments:
Homo sapiens [1] = species: Homo sapiens; test: The compound was evaluated for the optical density at concentrations 10E-5 M in MCF-7 cell culture in the presence of estradiol.; format: ADME
Summary of the method: (§1)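 MCF-7 cells seeded at 10000 cells/mL in 96-well dishes and cultured 24 h. Compound (final 10⁻⁷, 10⁻⁶ or 10⁻⁵ M) was then added together with estradiol at 10⁻⁸ M final to test whether estradiol antagonizes growth inhibition. After 5 days, cells were ethanol-fixed (90%) and hematoxylin-stained, and optical density was read at 540 nm.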

Homo sapiens [2] = species: Homo sapiens; test: The compound was evaluated for the optical density at concentration 10E-7 M in MCF-7 cell culture.; format: ADME
Homo sapiens [3] = species: Homo sapiens; test: The compound was evaluated for the optical density at concentration 10E-6 M in MCF-7 cell culture in the presence of estradiol.; format: ADME; summary of the method: as §1
[4] = molecular target: Estrogen receptor (Rattus norvegicus) (UniProt P06211+Q62986)
Homo sapiens [5] = species: Homo sapiens; test: The compound was evaluated for the optical density at concentrations 10E-7 M in MCF-7 cell culture in the presence of estradiol.; format: ADME; summary of the method: as §1
Homo sapiens [6] = species: Homo sapiens; test: The compound was evaluated for the optical density at concentration 10E-5 M in MCF-7 cell culture.; format: ADME
[7] = molecular target: Estrogen receptor (Homo sapiens) (UniProt P03372)
Homo sapiens [8] = species: Homo sapiens; test: The compound was evaluated for the optical density at concentration 10E-6 M in MCF-7 cell culture.; format: ADME

Chain of Estrogen receptor (Homo sapiens) (P03372 whole entry, looked up): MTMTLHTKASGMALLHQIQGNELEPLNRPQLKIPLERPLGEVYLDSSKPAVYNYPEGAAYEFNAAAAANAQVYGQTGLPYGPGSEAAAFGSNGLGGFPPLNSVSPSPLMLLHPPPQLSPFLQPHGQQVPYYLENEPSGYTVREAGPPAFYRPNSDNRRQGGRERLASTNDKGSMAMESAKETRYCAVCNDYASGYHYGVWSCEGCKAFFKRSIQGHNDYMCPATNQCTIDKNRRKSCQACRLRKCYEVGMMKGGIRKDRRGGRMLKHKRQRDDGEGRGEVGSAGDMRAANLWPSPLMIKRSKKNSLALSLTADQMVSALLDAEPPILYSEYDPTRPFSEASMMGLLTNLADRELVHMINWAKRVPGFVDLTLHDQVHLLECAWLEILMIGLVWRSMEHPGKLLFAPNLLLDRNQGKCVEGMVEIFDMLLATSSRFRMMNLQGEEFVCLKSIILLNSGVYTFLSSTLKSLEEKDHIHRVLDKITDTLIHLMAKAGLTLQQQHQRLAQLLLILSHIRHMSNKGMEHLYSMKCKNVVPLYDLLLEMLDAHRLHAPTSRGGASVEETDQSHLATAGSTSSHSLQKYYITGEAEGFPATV

Optical density (Homo sapiens [1]) | Optical density (Homo sapiens [2]) | Optical density (Homo sapiens [3]) | Affinity [4] | Optical density (Homo sapiens [5]) | Optical density (Homo sapiens [6]) | Affinity [7] | Optical density (Homo sapiens [8]) | Compound
0.079 | 0.39 | 0.385 | 0.5 | 0.45 | 0.049 | 0.02 | 0.288 | CN(C)CCOc1ccc(C2=C(c3ccccc3)CCc3ccccc32)cc1
0.098 | 0.244 | 0.438 | 1 | 0.379 | 0.058 | 0.02 | 0.182 | CN(C)CCOc1ccc(C2=C(c3ccccc3)CCCc3ccccc32)cc1
